Test results published in ChEMBL document CHEMBL3856201, “5,10b-Ethanophenanthridine amaryllidaceae alkaloids inspire the discovery of novel bicyclic ring systems with activity against drug resistant cancer cells” (2016).
Calls of active or inactive are those of the source. The calls are words filed in the database; no cut-off is given here.

Tests used:
[1] = Antiproliferative activity against human HeLa cells after 48 hrs by MTT assay; assay type: functional
In short: (§1)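 HeLa cells were cultured in DMEM + 10% FBS and MCF-7 cells in RPMI + 10% FBS, both at 37 °C under 5% CO2. Compounds were diluted from DMSO stocks and applied for 48 h. Viability was read by MTT relative to DMSO control. The value is the concentration reducing viability by 50%, ±SD from two independent experiments of 4 replicates each.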

[2] = Antiproliferative activity against human MCF7 cells after 48 hrs by MTT assay; assay type: functional; details: MCF7, 48 h; in short: as §1
[3] = Antiproliferative activity against drug-sensitive human Hs683 cells after 48 to 96 hrs by MTT assay; assay type: functional; details: Hs 683
In short: (§2)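 MTT read-out. T98G and Hs683 cells were grown in DMEM with 10% FBS, glutamine, gentamicin and penicillin-streptomycin at 37 °C and 5% CO2. Compounds came from 100 or 50 mM DMSO stocks and were tested at 0.001–100 µM for 48–96 h. Controls were 0.1% DMSO (negative) and 1 µM phenyl arsine oxide (positive). The value is the mean concentration giving 50% viability loss; replicate number varied.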

[4] = Antiproliferative activity against drug-resistant human U373 cells after 48 to 96 hrs by MTT assay; assay type: functional, U-373MG ATCC; details: U373 MG
In short: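 Culture was RPMI with 10% heat-inactivated FBS plus glutamine and antibiotics for U373 cells. Compound exposure was 0.001–100 µM for 48–96 h, with 0.1% DMSO and 1 µM phenyl arsine oxide as controls. The MTT assay gave the average concentration cutting viability by 50%; replicate numbers varied.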

[5] = Antiproliferative activity against drug-resistant human U251 cells after 48 to 96 hrs by MTT assay; assay type: functional; details: U-251
In short: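 U251 cells were kept in 10% MEM with glutamine, gentamicin and penicillin-streptomycin at 37 °C and 5% CO2. After seeding they were grown 24–72 h and then given compounds at 0.001–100 µM (from 100 or 50 mM DMSO stocks) for 48–96 h. Viability was read by MTT. Vehicle control was 0.1% DMSO; 1 µM phenyl arsine oxide served as positive control. The result is the average 50%-viability-reducing concentration.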

[6] = Antiproliferative activity against drug-resistant human U87 cells after 48 to 96 hrs by MTT assay; assay type: functional, U-87MG ATCC; details: U-87 MG
In short: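 U87 cells grown in DMEM with glutamine, gentamicin and penicillin-streptomycin (37 °C, 95% humidity, 5% CO2) were seeded and then treated with 0.001–100 µM compound for 48–96 h. Readout was MTT. Controls were 0.1% DMSO and 1 µM phenyl arsine oxide. The value is the average concentration reducing viability 50%.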

[7] = Antiproliferative activity against drug-resistant human T98G cells after 48 to 96 hrs by MTT assay; assay type: functional; in short: as §2
[8] = Antiproliferative activity against drug-resistant human A549 cells after 48 to 96 hrs by MTT assay; assay type: functional
In short: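 A549 cells grown in RPMI with 10% heat-inactivated FBS, 4 mM glutamine and antibiotics at 37 °C under 5% CO2. Compounds came from 100 or 50 mM DMSO stocks and were tested at 0.001–100 µM for 48–96 h. Read-out was MTT. The value is the mean concentration giving 50% viability loss, with varied replicate numbers. Controls were 0.1% DMSO (negative) and 1 µM phenyl arsine oxide (positive).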

[9] = Antiproliferative activity against patient-derived TMZ-sensitive GBM 090909 cells after 48 to 96 hrs by MTT assay; assay type: functional; details: Homo sapiens
In short: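 Primary GBM neurosphere cultures came from resected patient tumour. Tissue was minced, dissociated with 100 U/mL collagenase in neurobasal medium for 30 min at 37 °C, filtered through 70 µm, spun at 200 × g for 5 min, and grown in ultra-low attachment wells in neurobasal medium with B27. Compounds were applied at 0.001–100 µM for 48–96 h. MTT gave the average 50%-viability concentration.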

[10] = Antiproliferative activity against patient-derived TMZ-resistant GBM 031810 cells over-expressing MGMT after 48 to 96 hrs by MTT assay; assay type: functional; details: Homo sapiens
[11] = Antiproliferative activity against patient-derived paclitaxel-sensitive NCI-H1993 cells after 48 to 96 hrs by MTT assay; assay type: functional; details: Homo sapiens
[12] = Antiproliferative activity against patient-derived paclitaxel-resistant NCI-H2073 cells after 48 to 96 hrs by MTT assay; assay type: functional; details: Homo sapiens
[13] = Antiproliferative activity against human MES-SA cells after 48 to 96 hrs by MTT assay; assay type: functional
In short: (§3)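 Parent MES-SA and MES-SA/Dx5 uterine sarcoma cells were grown in RPMI-1640 with 10% FBS. The Dx5 line was kept in 500 nM doxorubicin after stepwise selection from 100 nM in twofold steps, about 2 passages per step. MTT assay used 0.001–100 µM compound for 48–96 h, with 0.1% DMSO and 1 µM phenyl arsine oxide controls. The ratio is the Dx5 GI50 divided by the parent GI50.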

[14] = Antiproliferative activity against human MES-SA/Dx5 cells after 48 to 96 hrs by MTT assay; assay type: functional; in short: as §3
NCI-H1993 = test: Potentiation of paclitaxel-induced cytotoxicity against patient-derived paclitaxel-sensitive NCI-H1993 cells assessed as reduction in cell viability up to 100 uM after 96 hrs by Celltiter-Glo luminescent assay; assay type: functional, cell-based; details: Homo sapiens
In short: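 NCI-H1993 cells were seeded at 4×10^3 per well and grown 24 h. […] Viability was read by CellTiter-Glo luminescence. Predicted additivity was calculated by Bliss independence, Exy = Ex + Ey − ExEy.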

[15] = Inhibition of cap/HCV-mediated translation in mouse Krebs2 cell free extract expressing FF/HCV/Ren mRNA reporter transcript assessed as reduction in luciferase production at 50 uM relative to control; assay type: functional
In short: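 Krebs-2 translation extracts were programmed with bicistronic FF/HCV/Ren mRNA and incubated with compound at 50 µM or vehicle (0.5% DMSO). Firefly (cap) and Renilla (HCV IRES) luciferase activities were expressed relative to the DMSO control, from 2 independent translation reactions, as mean with error of the mean. Reference inhibitors were 1 µM hippuristanol and 10 µM anisomycin.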

Oryctolagus cuniculus = organism: Oryctolagus cuniculus; test: Inhibition of cap/HCV-mediated translation in rabbit reticulocyte lysate expressing FF/HCV/Ren mRNA reporter transcript assessed as reduction in luciferase production at 50 uM after 1 hr relative to control; assay type: functional
In short: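 Rabbit reticulocyte lysate was programmed with bicistronic FF/HCV/Ren mRNA and incubated with compound (50 µM) or 0.5% DMSO vehicle. Firefly and Renilla luciferase activities were expressed relative to the DMSO control. Two independent translation reactions, reported with error of the mean.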

HeLa S3 [16] = test: Inhibition of translation in human HeLaS3 assessed as increase in eIF2alpha phosphorylation at 50 uM after 1 hr by Western blot analysis; assay type: functional
In short: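 HeLa S3 cells were exposed to 50 µM compound for 1 h. Extracts were resolved by SDS-PAGE and transferred to PVDF. Western blots were probed for phospho-eIF2α, pan-eIF2α and eEF2.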

HeLa S3 [17] = test: Inhibition of translation in human HeLaS3 assessed as induction of dis-aggregation of polysomes at 50 uM after 1 hr by UV-based […] method; assay type: functional
In short: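 HeLa S3 cells were exposed to 50 µM compound for 1 h, then analysed by polysome profiling against a DMSO-treated control profile.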

In the case of `O=C1C=C[C@]23CC[N@](Cc4c2sc2ccccc42)[C@H]3C1`, the GI50 [1] is reported as 8 µM, the GI50 [2] is reported as 5 µM and the GI50 [3] is reported as 3000 nM. The GI50 [4] was 2000 nM, the GI50 [5] was 1000 nM and the GI50 [6] was 2000 nM. The GI50 [7] was 7 µM, the GI50 [8] was 9 µM and the GI50 [9] was 5 µM. For the same compound, the GI50 [10] was 1000 nM, the GI50 [11] was 3000 nM and the GI50 [12] was 11 µM. For the same compound, the GI50 [13] was 5 µM, the GI50 [14] was 7 µM and the Activity (NCI-H1993) was “Active”. For the same compound, the inhibition at 50 µM [15] was 25%, the inhibition (Oryctolagus cuniculus) was 25% and the inhibition (HeLa S3 [16]) was “Active”. For the same compound, the inhibition (HeLa S3 [17]) was “Active”.
